Series [1] concerns the target Matrix metalloproteinase-9 (Homo sapiens, UniProt P14780). The experiment in a line: Inhibitory activity against human gelatinase B (Matrix metalloprotease-9).
Series [2] addresses 72 kDa type IV collagenase (Homo sapiens, UniProt P08253). Kind of series: Inhibitory activity against human gelatinase A (matrix metalloprotease-2 MMP2).
A short description of series [3]: Maximum plasma concentration (Cmax) after p.o. administration of 200 mg/kg in mice. Further details: dose 200 mg/kg, route oral. The format is ADME, organism-based. The note with it: mouse, po. The essentials:
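Single 200 mg/kg oral dose in mice, given in 0.5% methyl cellulose. Blood drawn at various time points. Plasma drug extracted with CH3CN and quantified by reverse-phase C18 HPLC using a CH3CN gradient with 0.1% TFA. Peak plasma level taken as Cmax.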

SMILES strings stand for the structures. pIC50: −log10 of the molar value.

Sequence of Matrix metalloproteinase-9 (P14780 whole entry): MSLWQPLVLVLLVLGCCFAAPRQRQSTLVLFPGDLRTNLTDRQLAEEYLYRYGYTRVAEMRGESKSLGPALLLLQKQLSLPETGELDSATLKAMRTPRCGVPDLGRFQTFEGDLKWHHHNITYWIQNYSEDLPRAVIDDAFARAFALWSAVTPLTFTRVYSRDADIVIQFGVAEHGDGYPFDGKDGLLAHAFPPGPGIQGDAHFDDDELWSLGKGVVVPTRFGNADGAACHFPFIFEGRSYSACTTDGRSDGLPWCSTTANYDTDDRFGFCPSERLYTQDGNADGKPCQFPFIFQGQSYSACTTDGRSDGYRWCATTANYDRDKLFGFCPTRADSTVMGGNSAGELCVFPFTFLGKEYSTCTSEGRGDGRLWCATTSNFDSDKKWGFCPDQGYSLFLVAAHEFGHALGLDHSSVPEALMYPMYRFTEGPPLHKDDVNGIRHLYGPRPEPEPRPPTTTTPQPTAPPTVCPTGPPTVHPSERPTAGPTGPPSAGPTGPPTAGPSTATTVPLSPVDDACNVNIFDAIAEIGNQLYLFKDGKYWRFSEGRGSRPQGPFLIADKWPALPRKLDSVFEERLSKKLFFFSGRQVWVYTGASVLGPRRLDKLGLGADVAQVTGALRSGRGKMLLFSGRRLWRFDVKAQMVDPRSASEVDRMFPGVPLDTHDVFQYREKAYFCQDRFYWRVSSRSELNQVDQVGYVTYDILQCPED
Sequence of 72 kDa type IV collagenase (P08253 whole entry): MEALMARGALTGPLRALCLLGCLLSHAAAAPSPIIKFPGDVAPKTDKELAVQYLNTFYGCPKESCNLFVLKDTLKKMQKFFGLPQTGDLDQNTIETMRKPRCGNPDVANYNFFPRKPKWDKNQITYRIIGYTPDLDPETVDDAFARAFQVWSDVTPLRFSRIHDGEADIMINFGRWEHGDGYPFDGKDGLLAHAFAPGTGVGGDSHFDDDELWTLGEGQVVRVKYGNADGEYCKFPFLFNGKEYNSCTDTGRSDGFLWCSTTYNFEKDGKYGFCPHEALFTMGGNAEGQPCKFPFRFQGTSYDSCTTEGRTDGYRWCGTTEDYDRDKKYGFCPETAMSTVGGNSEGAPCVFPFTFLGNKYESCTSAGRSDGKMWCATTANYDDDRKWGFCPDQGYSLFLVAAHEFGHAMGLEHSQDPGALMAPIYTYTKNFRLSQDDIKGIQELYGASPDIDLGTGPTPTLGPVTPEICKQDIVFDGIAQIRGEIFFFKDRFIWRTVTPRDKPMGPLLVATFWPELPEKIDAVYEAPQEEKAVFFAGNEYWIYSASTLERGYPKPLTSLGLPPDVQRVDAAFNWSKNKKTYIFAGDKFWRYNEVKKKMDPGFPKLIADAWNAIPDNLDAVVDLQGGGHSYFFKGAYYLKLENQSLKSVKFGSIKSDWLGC

In general, pIC50 refers to the IC50 on a negative log10 scale, so that one unit is a factor of ten. A low value points to a large IC50. On to `O=C(O)c1ccc(C#Cc2ccc(S(=O)(=O)N[C@H](Cc3c[nH]c4ccccc34)C(=O)O)cc2)cc1`, for which the pIC50 in series [1] was 5.06; in series [2], below 6.00.
For `O=C(O)[C@@H](Cc1c[nH]c2ccccc12)NS(=O)(=O)c1ccc2oc3ccccc3c2c1` the same measures were below 5.00 and below 6.00.
Molecule `O=C(O)[C@@H](Cc1ccccc1)NS(=O)(=O)c1ccc(-c2nnn(-c3ccc(C4CCCCC4)cc3)n2)cc1` showed a pIC50 in series [2] of 6.55.
Consider `CC(C)[C@@H](NS(=O)(=O)c1ccc(NC(=O)c2ccc([N+](=O)[O-])cc2)cc1)C(=O)O`, for which the values for the pIC50 in series [1] and in series [2] were 6.57 and above 7.40, respectively.
For orientation: Cmax means the highest concentration seen after dosing. In series [3], `O=C(O)[C@@H](Cc1ccccc1)NS(=O)(=O)c1ccc(-c2ccccc2)cc1` returned a Cmax of 291 µM. In addition, the pIC50 in series [2] is 6.51.
For the molecule `O=C(Nc1ccc(S(=O)(=O)N[C@H](Cc2c[nH]c3ccccc23)C(=O)O)cc1)c1ccccc1`, the pIC50 in series [2] is above 7.40.
Turning to `COc1ccc(-c2ccc(S(=O)(=O)N[C@@H](C(=O)O)C(C)C)cc2)cc1`, the highest concentration (Cmax) in series [3] turned out to be 89.9 µM. Besides, the negative logarithm of the IC50 (pIC50) was 7.40 in series [1] and above 7.00 in series [2].
For `CC(C)[C@@H](NS(=O)(=O)c1ccc(Oc2ccccc2)cc1)C(=O)NO` the same measures were 5.8 µM, 9.27 and 8.70.
In series [3], `O=C(O)[C@@H](Cc1c[nH]c2ccccc12)NS(=O)(=O)c1ccc(-c2ccccc2)cc1` showed a Cmax of 34.3 µM. Further, the pIC50 is 6.74 in series [1] and 7.28 in series [2].
For `O=C(NO)C(Cc1ccccc1)NS(=O)(=O)c1ccccc1` (configuration not stated), the pIC50 in series [1] is 6.00.
Consider `O=C(O)[C@@H](Cc1ccccc1)NS(=O)(=O)c1ccc(-c2nnn(-c3ccccc3)n2)cc1`, for which, in series [3], the peak level (Cmax) was 12.1 µM. Also, the pIC50 in series [1] is 6.24; in series [2], 6.96.
The matching figures for `COc1ccc(C#Cc2ccc(S(=O)(=O)N[C@H](Cc3ccccc3)C(=O)O)s2)cc1`: 119 µM, 7.62 and 8.00.
Turning to `O=C(O)[C@@H](Cc1c[nH]c2ccccc12)NS(=O)(=O)c1ccc(Cc2ccccc2)cc1`, the pIC50 is below 5.00 in series [1] and below 6.00 in series [2].
The matching figures for `O=C(c1ccccc1)c1ccc(S(=O)(=O)N[C@H](Cc2c[nH]c3ccccc23)C(=O)O)cc1`: below 5.00 and below 6.00.
For the molecule `Cc1ccc(C#Cc2ccc(S(=O)(=O)N[C@H](Cc3c[nH]c4ccccc34)C(=O)O)cc2)cc1`, in series [3], the highest level (Cmax) was 10.8 µM. For the same molecule, the pIC50 in series [1] is 7.80; in series [2], 7.47.
On to `O=C(N[C@H](Cc1ccccc1)C(=O)NO)c1ccc(-c2ccccc2)cc1`, for which the pIC50 was below 4.30 in series [1] and below 6.00 in series [2].
For `COc1cccc(-c2ccc(S(=O)(=O)N[C@H](Cc3c[nH]c4ccccc34)C(=O)O)cc2)c1` the same measures were 5.96 and 6.00.
For `COc1ccc(-c2ccc(S(=O)(=O)N[C@@H](C(=O)O)C(C)C)s2)cc1`, in series [3], the peak level (Cmax) was 97.5 µM. Further, the pIC50 is 7.14 in series [1] and 7.18 in series [2].
Turning to `CC(C)[C@@H](NS(=O)(=O)c1ccc(NC(=O)c2ccccc2)cc1)C(=O)O`, the pIC50 in series [1] is 5.68; in series [2] it was 7.30.
With `O=C(N[C@H](Cc1ccccc1)C(=O)O)c1ccc(-c2ccccc2)cc1`, the pIC50 in series [1] is below 4.30; in series [2], below 6.00.
For `O=C(O)[C@@H](Cc1c[nH]c2ccccc12)NS(=O)(=O)c1ccc(/N=N/c2ccccc2)cc1` the same measures were 6.46 and 7.30.
As to `CSc1ccc(C(=O)Nc2ccc(S(=O)(=O)N[C@@H](C(=O)O)C(C)C)cc2)cc1`, the Cmax in series [3] amounted to 8.3 µM. Further, the pIC50 in series [2] was 8.17.
Turning to `O=C(O)[C@@H](Cc1c[nH]c2ccccc12)NS(=O)(=O)c1ccccc1`, the pIC50 in series [1] was 5.47; in series [2], below 6.00.
`O=C(O)[C@H](Cc1ccccc1)NS(=O)(=O)c1ccc(-c2ccccc2)cc1` had a pIC50 in series [1] of 6.10.
With `O=C(O)[C@@H](Cc1c[nH]c2ccccc12)NS(=O)(=O)c1ccc(Oc2ccccc2)cc1`, the pIC50 is 6.60 in series [1] and 7.30 in series [2].
With `O=C(O)[C@@H](Cc1c[nH]c2ccccc12)NS(=O)(=O)c1ccc(C#Cc2ccccc2[N+](=O)[O-])s1`, the pIC50 is 5.82 in series [1] and below 6.00 in series [2].
For the molecule `CC(C)[C@@H](NS(=O)(=O)c1ccc(-c2nnn(-c3ccccc3)n2)cc1)C(=O)O`, the pIC50 in series [2] is 6.89.
As to `O=C(NO)[C@@H](Cc1ccccc1)NS(=O)(=O)c1ccc(-c2ccccc2)cc1`, the highest level in series [3] (Cmax) was 2.5 µM. This molecule showed a pIC50 in series [2] of 7.77.
`COc1ccc(-c2ccc(S(=O)(=O)N[C@H](Cc3c[nH]c4ccccc34)C(=O)O)cc2)cc1`: the peak level in series [3] (Cmax) was 3.5 µM. Moreover, the pIC50 in series [1] is 7.09; in series [2], 8.19.
As to `O=C(Nc1ccc(S(=O)(=O)N[C@H](Cc2ccccc2)C(=O)O)cc1)c1ccccc1`, the pIC50 in series [2] was above 6.00.
Turning to `COc1ccc(C#Cc2ccc(S(=O)(=O)N[C@H](Cc3ccccc3)C(=O)O)cc2)cc1`, the figures for the pIC50 in series [1] and in series [2] were 5.11 and 6.00, respectively.
On to `Cc1ccc(C(=O)Nc2ccc(S(=O)(=O)N[C@H](Cc3ccccc3)C(=O)O)cc2)cc1`, for which, in series [2], the pIC50 is above 7.40.
As for `O=C(Nc1ccccc1)c1ccc(S(=O)(=O)N[C@H](Cc2c[nH]c3ccccc23)C(=O)O)cc1`, the pIC50 in series [1] was below 5.00; in series [2], below 6.00.
`CC(C)[C@@H](NS(=O)(=O)c1ccc(Oc2ccccc2)cc1)C(=O)O`: the highest concentration (Cmax) in series [3] came out at 334 µM. For the same molecule, the figures for the negative logarithm of the IC50 (pIC50) in series [1] and in series [2] were 5.96 and below 6.00, respectively.
`O=C(NO)[C@H](Cc1ccccc1)NS(=O)(=O)c1ccccc1`: the pIC50 in series [1] was below 3.00.
For the molecule `O=C(O)[C@@H](Cc1c[nH]c2ccccc12)NS(=O)(=O)c1ccc2ccccc2c1`, the results for the pIC50 in series [1] and in series [2] were below 5.00 and below 6.00, respectively.
In series [1], `O=C(NO)[C@@H](Cc1ccccc1)NS(=O)(=O)c1ccccc1` showed a pIC50 of 6.14.
The same measure, in the same setting: the value for `O=C(O)[C@@H](Cc1c[nH]c2ccccc12)NS(=O)(=O)c1ccc(C#Cc2ccc([N+](=O)[O-])cc2)s1` was 7.64.
Regarding `O=C(O)[C@@H](Cc1c[nH]c2ccccc12)NS(=O)(=O)c1ccc(C#Cc2ccccc2)cc1`, the pIC50 in series [1] was 6.62; in series [2], 7.30.
`Cc1ccc(-n2nnc(-c3ccc(S(=O)(=O)N[C@H](Cc4ccccc4)C(=O)O)cc3)n2)cc1` came in with a Cmax in series [3] of 1.2 µM. Further, in series [2], the pIC50 was above 6.70.
Regarding `Cc1ccc(C#Cc2ccc(S(=O)(=O)N[C@@H](C(=O)O)C(C)C)s2)cc1`, the Cmax in series [3] was 284 µM. Also, the results for the pIC50 in series [1] and in series [2] were 7.85 and 7.28, respectively.
On to `O=C(NO)[C@@H](Cc1c[nH]c2ccccc12)NS(=O)(=O)c1ccc(-c2ccccc2)cc1`, for which the pIC50 is 8.30 in series [1] and 8.89 in series [2].
For `Cc1ccc(C#Cc2ccc(S(=O)(=O)N[C@@H](C(=O)O)C(C)C)cc2)cc1` the same measures were 5.92 and below 6.00.
For `O=C(Nc1ccccc1)Nc1ccc(S(=O)(=O)N[C@H](Cc2c[nH]c3ccccc23)C(=O)O)cc1` the same measures were below 5.00 and below 6.00.
The molecule `COc1ccc(-n2nnc(-c3ccc(S(=O)(=O)N[C@H](Cc4c[nH]c5ccccc45)C(=O)O)cc3)n2)cc1` yielded a maximum concentration (Cmax) in series [3] of 2.1 µM. For the same molecule, the pIC50 in series [2] was 7.89.
For `O=C(O)[C@@H](Cc1c[nH]c2ccccc12)NS(=O)(=O)c1ccc(-c2nnn(-c3ccc(Br)cc3)n2)cc1` the same measures were 2.5 µM and 8.08.

For the origin of these results see ChEMBL document CHEMBL1131478 (J Med Chem, 1998).
